Bioassay records from PubChem.
Sampled rows, rich in hits. Any-hit rate of the full collection: about 2.1%.
MEKK3 PB1 HTS: MEKK3-MEK5 PB1 interaction, increase or decrease. bead-based flow cytometry, Alexa488-MEK5 binding to MEKK3; actives lie on both sides; 0 = blocked by unlabeled MEK5, 100 = vehicle. binding response (% of control), % at 10 µM. AID 1529. 1.4% of 290,000 active;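 active = binding response more than 3 SD above or below the average of its plate-row segment, actives on both sides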;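 also: Alexa488 bead fluorescence after subtracting the streptavidin-only scavenger bead signal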
GSK3beta inhib: blocks human GSK3beta kinase activity. P49841. GST-GSK3beta kinase, ADP-Glo luminescence, 60 min; stronger effect = lower value. activity score (negative = inhibition), % at 10 µM. 0.038% of 300,000 active. AID 2097;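 active = more than half of replicate wells score below -50%, meaning over 50% inhibition versus plate controls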
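Test system – GST-tagged human GSK3beta kinase, cell-free · Incubation – 60 min enzyme reaction, room temperature · Signal – ADP-Glo luminescence · Also added – peptide substrate and ATP at 25 µM · Controls – DMSO neutral wells and GW8510 at 20 µM as positive · Buffer or medium – Tris/MgCl2 kinase buffer · Measure – Luminescence-derived activity versus plate DMSO and GW8510 wells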
MEKK2 mut-MEK5: signal of MEK5 binding to mutant human MEKK2 PB1 domain | bead flow cytometry, Alexa488-MEK5 binding to MEKK2 mutant | percent response, % at 10 µM | 0.35% of 290,000 active | AID 1530; in the data active = percent response above about 24%, passing the limit was not always enough
MEKK2 WT-MEK5: raises or lowers MEK5 binding to wildtype human MEKK2 PB1 domain. Q9Y2U5. bead flow cytometry, Alexa488-MEK5 binding to MEKK2 WT; actives lie on both sides. binding response (% of control), % at 10 µM. 1.1% of 290,000 active. AID 1531; in the data active = binding response below about 67% or above about 130%
GSK3 alpha inh: inhibitors of human GSK-3 alpha kinase | P49840 | ADP-Glo luminescence, 60 min | inhibition, % at 10 µM | 0.1% of 320,000 active | AID 2650;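 active = more than half of replicates show inhibition above 20%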;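 also: GST-tagged GSK-3 alpha with peptide substrate and 25 µM ATP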
STK33 kinase inh: blocks human STK33 kinase activity | purified STK33, MBP phosphorylation, ADP-Glo luminescence | inhibition, % at 10 µM | 0.073% of 320,000 active | AID 2661;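 active = inhibition at or above 25%, using the most active replicate where run in duplicate; inactive = inhibition below 25%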
Target sequence (Q9BYT3 whole entry, looked up): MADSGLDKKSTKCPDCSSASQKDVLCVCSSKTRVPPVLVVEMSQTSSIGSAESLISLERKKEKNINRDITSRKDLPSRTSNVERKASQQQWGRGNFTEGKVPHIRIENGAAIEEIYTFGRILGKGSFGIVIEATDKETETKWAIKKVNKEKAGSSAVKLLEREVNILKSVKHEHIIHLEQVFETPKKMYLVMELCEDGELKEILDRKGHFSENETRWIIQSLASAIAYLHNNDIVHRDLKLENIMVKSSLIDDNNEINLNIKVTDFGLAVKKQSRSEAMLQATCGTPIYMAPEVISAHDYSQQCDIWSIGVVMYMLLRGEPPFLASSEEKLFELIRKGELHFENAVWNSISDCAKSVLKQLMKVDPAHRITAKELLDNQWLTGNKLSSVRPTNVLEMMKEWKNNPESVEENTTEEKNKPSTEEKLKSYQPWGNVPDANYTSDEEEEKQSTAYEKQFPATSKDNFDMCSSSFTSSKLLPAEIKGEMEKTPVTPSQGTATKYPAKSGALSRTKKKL
Hits are given with their value; i = inactive; nt = no result given; [ ] = dose if it differs, or a comment.

SMILES | MEKK3 PB1 HTS | GSK3beta inhib | MEKK2 mut-MEK5 | MEKK2 WT-MEK5 | GSK3 alpha inh | STK33 kinase inh
CC1(C)Cc2c(sc(NC(=O)c3ccc(C(=O)c4ccccc4)cc3)c2C(N)=O)C(C)(C)N1 | i | i | i | 150 | i | i
CCOCC(=O)Nc1ccc2c(c1)N(S(=O)(=O)c1cccs1)CCC2 | nt | i | nt | nt | i | i
CCn1c(C)nc2cc(-c3nc4n(n3)Cc3ccccc3-4)ccc21 | i | i | i | i | 51 | 45
O=C1CSC(=S)N1Cc1cccnc1 | i | i | i | -3.0 | i | i
CNc1nc(Cl)c(SC)c(NCc2cccc(OC)c2)n1 | i | i | i | i | i | i
O=C(O)c1ccc(N=Nc2c(O)[nH]c3ccccc23)cc1 | i | i | i | i | 51 | 29
C#CCOCCOCCOCCNc1nc(N2CCN(C(=O)CCCCCCCCCCNC(=O)[C@H](CCCCN)n3cc(C[C@@H](C)CC)nn3)CC2)nc(N2CCN(C(=O)CCCCCCCCCCNC(=O)[C@H](CCCN=C(N)N)n3cc(C[C@@H](C)CC)nn3)CC2)n1 | nt | nt | nt | nt | i | 29
COc1ccc(/C(C)=N\Nc2nc(-c3ccccc3)cc(=O)[nH]2)cc1 | i | i | i | i | i | i
O=C(CC1CCCC1)Nc1cccc(Br)c1 | i | i | i | i | i | i
Cc1onc(-c2ccccc2)c1C(=O)NC(=S)NNC(=O)c1cccnc1 | i | i | i | i | i | i
CCSc1ccc2nnc(-c3ccc(F)cc3)n2n1 | i | -76.2 | i | i | 81.7 | i
O=C(c1ccc(F)cc1)N(Cc1cccs1)C1CCS(=O)(=O)C1 (stereo not given) | 2.0[inhibitor] | i | i | 0.0[inhibitor] | i | i
CCN(CC)c1cccc(OCC(=O)N2c3ccccc3CC2C)c1 (stereo not given) | nt | nt | nt | nt | i | i
Cc1cc(C)c(NC(=O)COC(=O)Cc2cccs2)c(C)c1 | nt | i | nt | nt | i | i
CCOC(=O)c1c(CSC(=N)N)n(-c2ccc(Br)cc2)c2cc(Br)c(OC(C)=O)cc12 | i | nt | i | 143.0 | nt | nt
CC1(C)Cc2c(sc3c2C2=NCCN2C=N3)CS1 | i | i | i | i | 54 | i
CCC(C)n1c(SCC(=O)Nc2ccccc2C(F)(F)F)nc2ccsc2c1=O (stereo not given) | i | i | i | i | i | i
Cc1cc(=O)n2c3ccccc3n(CC(O)CN3CCC(C)CC3)c2c1C#N (stereo not given) | 135 | i | i | i | nt | nt
CC(Sc1ccc2nnc(-c3ccc(F)cc3)n2n1)C(=O)O (stereo not given) | i | i | i | i | 51.4 | i
CN1/C(=C/C2CC(=O)N(c3cccc4ccccc34)C2=O)C(C)(C)c2ccccc21 (stereo not given) | i | i | i | i | i | i
CCSc1ccc2nnc(-c3cccs3)n2n1 | i | -52.8 | i | i | i | i
c1coc(CNc2nc(N3CCCCC3)nc3ccccc23)c1 | i | i | i | i | i | i
CN(C(=O)c1cccc(C(F)(F)F)c1)C1CCCc2ccccc21 (stereo not given) | 1.0[inhibitor] | i | i | 0.0[inhibitor] | i | i
O=C(CSc1cc(Cl)ccc1Cl)NCCCn1ccnc1 | i | i | 26.0 | i | i | i
C/C(=N\NC(=O)CCC(=O)NCc1ccccc1)c1ccco1 | i | i | i | i | nt | i
SMILES | MEKK3 PB1 HTS | GSK3beta inhib | MEKK2 mut-MEK5 | MEKK2 WT-MEK5 | GSK3 alpha inh | STK33 kinase inh
Cc1cc(NC(=O)CSc2nnc(CNC(=O)c3ccc(F)cc3)o2)no1 | i | i | i | i | i | i
Cc1oc(-c2ccccc2)cc1C(=O)Nc1ccccc1 | i | i | i | i | i | i
Cc1csc(NC(=O)CCSCCc2ccccn2)n1 | i | i | i | i | i | i
Cc1ccc(Nc2nc(N3CCOCC3)nc(N3CCOCC3)n2)cc1 | i | i | i | i | i | i
O=C(O)CC1(CC(=O)NCc2ccccn2)CCCCC1 | i | i | i | i | i | i
O=C(C[n+]1cccc2ccccc21)c1ccccc1 | i | i | i | i | i | i
COc1cc(/C=C/C(=O)/C=C(O)/C=C/c2ccc(O)c(OC)c2)ccc1O | nt | nt | nt | nt | i | 61
COc1ccccc1S(=O)(=O)Cc1ccc(C(=O)NCCCN2CCN(c3ccc(F)cc3)CC2)o1 | i | i | i | 140 | i | i
CS(=O)(=O)N(CC(=O)NCCSCc1ccccc1)c1ccccc1Cl | i | i | i | i | i | i
CCn1cc(/C=C/C(=O)c2ccc(O)cc2)c(C)n1 | i | i | i | i | i | 44.0
Cc1cc(NC(=O)/C=C/c2ccccc2Cl)n(-c2nc3ccccc3[nH]2)n1 | 150.0 | i | i | i | i | i
